Assays:
[1] = target: Chitin synthase 1 (Candida albicans) (UniProt P23316); test: Inhibitory activity against chitin synthase from Candida albicans at a concentration 100 uM
Summary of the method: (§1)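 Membrane preparation from C. albicans grown in liquid shake culture in Sabouraud broth, pH 6.5, washed in 0.2 M Tris-HCl pH 7.5 and broken with glass beads. Chitin synthase trypsin-activated just before assay. Substrate UDP-GlcNAc 0.5 mM. Percent inhibition at the stated inhibitor concentration, mean of triplicate assays.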

[2] = target: Chitin synthase 1 (Candida albicans) (UniProt P23316); test: Inhibitory activity against chitin synthase from Candida albicans at a concentration 25 uM; summary of the method: as §1
[3] = target: Chitin synthase 1 (Candida albicans) (UniProt P23316); test: Inhibitory activity against chitin synthase from Candida albicans at a concentration 5 uM; summary of the method: as §1

Chitin synthase 1 (Candida albicans), sequence (P23316 whole entry, looked up): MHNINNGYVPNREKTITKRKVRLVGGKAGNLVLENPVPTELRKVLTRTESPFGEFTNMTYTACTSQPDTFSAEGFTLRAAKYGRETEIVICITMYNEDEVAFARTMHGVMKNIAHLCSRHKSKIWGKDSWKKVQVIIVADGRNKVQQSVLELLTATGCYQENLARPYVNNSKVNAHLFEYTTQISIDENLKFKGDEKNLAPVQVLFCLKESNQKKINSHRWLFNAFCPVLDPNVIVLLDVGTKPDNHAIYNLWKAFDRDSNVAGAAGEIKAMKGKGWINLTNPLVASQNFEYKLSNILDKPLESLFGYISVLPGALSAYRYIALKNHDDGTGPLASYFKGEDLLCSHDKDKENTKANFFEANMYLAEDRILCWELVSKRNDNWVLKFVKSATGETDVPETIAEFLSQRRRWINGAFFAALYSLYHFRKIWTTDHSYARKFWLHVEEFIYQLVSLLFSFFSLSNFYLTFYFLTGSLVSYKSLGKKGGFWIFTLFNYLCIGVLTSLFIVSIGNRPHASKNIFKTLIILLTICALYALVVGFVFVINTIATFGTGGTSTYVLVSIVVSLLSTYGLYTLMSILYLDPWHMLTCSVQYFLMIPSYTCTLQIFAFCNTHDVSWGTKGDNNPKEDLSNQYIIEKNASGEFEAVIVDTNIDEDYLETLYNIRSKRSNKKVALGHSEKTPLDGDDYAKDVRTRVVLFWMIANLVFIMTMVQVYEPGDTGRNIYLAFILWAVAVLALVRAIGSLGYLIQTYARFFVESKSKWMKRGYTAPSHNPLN

inhibition [1] [%] | inhibition [2] [%] | inhibition [3] [%] | SMILES
53 | 26 | 8 | C[C@@H](O)[C@H](N)C(=O)N[C@@H](C(=O)O)[C@H]1O[C@@H](n2ccc(=O)[nH]c2=O)[C@H](O)[C@@H]1O
0 | 0 | 0 | C[C@@H](N)C(=O)N[C@@H](C(=O)O)[C@H]1O[C@@H](n2ccc(=O)[nH]c2=O)[C@H](O)[C@@H]1O
45 | 20 | 0 | C[C@H](N)C(=O)N[C@@H](C(=O)O)[C@H]1O[C@@H](n2ccc(=O)[nH]c2=O)[C@H](O)[C@@H]1O
2 | 0 | 0 | C[C@@H](N)CNC(C(=O)O)C1OC(n2ccc(=O)[nH]c2=O)C(O)C1O (some centres undefined)

The next lines start with the compound.

SMILES | inhibition [1] [%] | inhibition [2] [%] | inhibition [3] [%]
N[C@@H](C(=O)N[C@@H](C(=O)O)[C@H]1O[C@@H](n2ccc(=O)[nH]c2=O)[C@H](O)[C@@H]1O)[C@H](O)Cc1ccc(O)cc1 | 100 | 96 | 79
C[C@H](N)C(=O)N(C)[C@@H](C(=O)O)[C@H]1O[C@@H](n2ccc(=O)[nH]c2=O)[C@H](O)[C@@H]1O | 0 | 0 | 0
NC(=O)NCCC[C@@H](N)C(=O)N[C@H](C(=O)O)[C@H]1O[C@@H](n2ccc(=O)[nH]c2=O)[C@H](O)[C@@H]1O | 0 | 0 | 0
NC(=O)NCCC[C@@H](N)C(=O)N[C@@H](C(=O)O)[C@H]1O[C@@H](n2ccc(=O)[nH]c2=O)[C@H](O)[C@@H]1O | 80 | 37 | 0
